# Bioassay records as filed in PubChem.
# Sampled rows, rich in hits. Any-hit rate of the full collection: about 4.6%.
# OX1R antag-1: antagonists of human orexin 1 receptor (OX1R) | Orexin/Hypocretin receptor type 1 (Homo sapiens), O43613 | OX1R-expressing cells, FRET antagonist read-out | inhibition, % at 6.6 µM | 330,000 tested, 1.8% active | AID 485270, 2010; in the data active = inhibition mostly above about 38%, no sharp cut-off; inactive = mostly below about 40%
# Target sequence (O43613 whole entry, looked up): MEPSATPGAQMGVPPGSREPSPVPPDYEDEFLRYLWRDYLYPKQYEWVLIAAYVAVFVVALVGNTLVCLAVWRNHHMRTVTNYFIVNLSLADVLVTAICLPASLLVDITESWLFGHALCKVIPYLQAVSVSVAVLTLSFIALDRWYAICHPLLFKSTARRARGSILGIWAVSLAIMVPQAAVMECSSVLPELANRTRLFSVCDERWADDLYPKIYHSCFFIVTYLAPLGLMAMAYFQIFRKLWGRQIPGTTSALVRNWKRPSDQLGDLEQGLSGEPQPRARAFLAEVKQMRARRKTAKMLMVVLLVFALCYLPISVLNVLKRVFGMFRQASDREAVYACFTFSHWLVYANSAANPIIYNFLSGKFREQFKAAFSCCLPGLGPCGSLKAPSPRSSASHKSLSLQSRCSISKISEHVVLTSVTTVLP
# CHO parental Ca: ATP-evoked calcium signal inhibitors, parental CHO, primary screen, counter-screen for OX1R antagonist project, cell-based, fluorescence, Fluo-8 calcium dye | parental CHO-K1, ATP-induced calcium, Fluo-8 fluorescence | inhibition, % at 5.6 µM | 330,000 tested, 0.63% active;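 active = inhibition above that plate's mean sample inhibition plus 3 SD, cut at about 26% in these data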
#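 Test system: untransfected parental CHO cell line. Compound: one dose, 5.6 µM nominal. Detection: intracellular calcium via Fluo-8 no-wash fluorescent dye. Measure: % inhibition. Benchmarks: ATP-challenged DMSO wells low, unchallenged DMSO wells high.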
# TAAR1 antagonist: human TAAR1 antagonists, primary screen, Fluo-8 calcium fluorescence, CHO RD-HGA16 cells; Trace amine-associated receptor 1 (Homo sapiens), Q96RJ0; antagonist; inhibition, % at 3 µM; 360,000 tested, 1.5% active;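 active = inhibition above a per-plate cutoff, the mean inhibition of test compounds on that plate plus 3 SD, cut at about 49% in these data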
#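 Material: RD-HGA16 CHO cells with stable hTAAR1 and Gα16; Dosing: single nominal final test compound concentration of 3 µM; Schedule: seeding 17-24 h prior, 75-min 37 °C, 30-min RT dye loading; Detection: kinetic Fluo-8 calcium fluorescence measurement; Measure: % inhibition from peak post-agonist over basal fluorescence ratio; Benchmarks: vehicle and agonist controls.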
# GPR7 antagonist: GPR7 receptor antagonists, primary screen, cell-based, fluorescence, single concentration; 290,000 tested, 1.1% active; inhibition, % at 4.4 µM; GPR7-expressing cells, fluorescence antagonist assay; Neuropeptides B/W receptor type 1 (Homo sapiens), P48145; AID 1861, 2009; in the data active = inhibition above about 16%, passing the limit was not always enough;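 note: cells stimulated with the agonist NPW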
# OX1R antag-2: OX1R (HCRTR1) antagonists, primary screen, fluorescence, CHO/OX1R cells, Fluo-8 calcium, orexin A | Fluo-8 calcium fluorescence | inhibition, % at 5 µM | AID 434989, 2010 | 330,000 tested, 0.43% active;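 active = inhibition above its plate's threshold, mean inhibition of all tested compounds on the plate plus 3 SD, cut at about 37% in these data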
# TAAR1 agonist: human TAAR1 agonists, primary screen, Fluo-8 calcium fluorescence, CHO RD-HGA16 cells; Trace amine-associated receptor 1 (Homo sapiens), Q96RJ0; vehicle wells 0%, saturating PEA agonist 100%; activation, % at 3 µM; 360,000 tested, 0.99% active; AID 624467, 2012;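 active = activation above the mean activation of all test compounds in the run plus 3 SD, cut at about 38% in these data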
#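 Signal – calcium-sensitive Fluo-8 signal, excitation 470-495, emission 515-575 nm · System – RD-HGA16 (CHO) cells co-expressing Gα16 and hTAAR1 · Incubation – 17-24 h seeding, 75 min 37 °C dye, 30 min RT · Compound dosing – 3 µM single concentration · Repeats – no replicates (n 1)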
# Numbers stand for hits; . = inactive; / = not tested or not shown.
SMILES,OX1R antag-1,CHO parental Ca,TAAR1 antagonist,GPR7 antagonist,OX1R antag-2,TAAR1 agonist
NC(=O)c1c(N)[nH]c(C(=O)c2ccccc2)c1-c1ccc(Cl)cc1Cl,/,/,.,/,/,.
NC(=O)Nn1c(CCC(=O)O)ccc1-c1ccc(Cl)cc1,.,.,.,.,.,.
COc1cccc(NC2=Nc3cccc4cccc2c34)c1,72,.,.,.,.,.
Cc1ccccc1NC(=O)c1cccc(N2C(=O)C3C4CC(C(Br)C4Br)C3C2=O)c1 (stereo unspecified),/,/,73,.,/,41
CCOc1ccc(C(C)=O)cc1CSC(=N)N,.,.,.,.,.,.
COCCNC(=O)c1cc(-c2ccccc2)n(CC2CC(c3ccc(OC)cc3)=NO2)n1 (stereo unspecified),.,.,53,/,.,.
COC(=O)C1=C(C)N(C)C(=NCc2cccc(C(F)(F)F)c2)NC1c1cccc(F)c1 (stereo unspecified),/,/,.,/,/,.
Cc1cccc(S(=O)(=O)NC(=O)C2(C)CCN2C(=O)Cc2ccc(Cl)cc2Cl)c1 (stereo unspecified),/,/,.,/,/,.
CCC(=O)c1cn(CC(=O)Nc2cc(C)ccc2C)c2ccccc12,.,.,.,.,.,.
CCN(CC)C(=O)c1cccc2nc3ccccc3nc12,72.1,.,.,.,.,.
O=C(Nc1ccccc1-c1nc2ccccc2o1)c1ccc2c(c1)OCCO2,/,/,/,.,/,/
Cc1ccc(S(=O)(=O)N2CCOCC2)cc1NC(=O)c1cc(-c2ccccn2)nc2ccccc12,.,.,49,.,.,.
COc1ccc(O)c(C(=O)c2cc(C(=O)NCCc3ccccc3)c(=O)n(CCc3ccccc3)c2)c1,.,.,51.3,.,.,.
Cc1cc(OCCNCCO)cc(C)c1Cl,.,.,.,.,.,.
O=C(Nc1ccc(F)cc1)C(CCc1ccccc1)N1CCN(Cc2c(F)cccc2Cl)CC1 (stereo unspecified),/,/,.,/,/,.
Cc1cc(C)n(CCNC(=O)c2cc(COc3ccc4ncccc4c3)on2)n1,.,.,.,.,.,.
CCN1C(=O)[C@H]2[C@@H](c3ccc(C)cc3)N3C(=O)N(c4cccc(Cl)c4)C(=O)[C@@]3(Cc3ccc(Cl)cc3)[C@H]2C1=O,.,.,.,/,.,.
Cc1ccc(NC(=O)Nc2ccc3c(c2)N(C)C(=O)CS3)nc1,.,.,48.7,.,.,.
O=C(NC1CCCCC1)C(c1ccnc2ccccc12)n1c(=O)c(-c2ccccc2)nc2ccccc21 (stereo unspecified),/,/,.,/,/,.
O=C(CSCC(=O)NC1CC1)Nc1ccc2ccccc2c1,/,/,.,20,/,.
O=C(CSCc1ccccc1Br)N/N=C/c1ccc2c(c1)OCO2,.,.,.,.,.,.
CC(NC(=O)COC(=O)c1cc([N+](=O)[O-])ccc1N1CCOCC1)c1ccccc1 (stereo unspecified),51,.,.,.,.,.
COc1ccccc1NC(=O)C1=C(C)Nc2nnnn2C1c1cc(Br)ccc1OC (stereo unspecified),.,.,.,.,.,47.7
O=C(Nc1ccc(OCc2ccccc2)cc1)Nc1cccnc1,.,.,.,.,.,.
COc1ccc(C(C)=O)cc1Cn1c(C)c(C(=O)NCc2cccc(C(F)(F)F)c2)sc1=O,/,/,.,/,/,.
SMILES,OX1R antag-1,CHO parental Ca,TAAR1 antagonist,GPR7 antagonist,OX1R antag-2,TAAR1 agonist
COCC(C)NC(C(=O)Nc1ccc(Cl)c([N+](=O)[O-])c1)c1ccccc1 (stereo unspecified),.,81,.,.,.,.
Cc1ccc(-c2ccc(CN3C(CC(C)C)C(=O)N(Cc4cn(CCC5OCCCO5)nn4)CCS3(=O)=O)cc2)cc1 (stereo unspecified),/,/,58,/,/,.
O=C(NCc1cccc(F)c1)c1cccc2c1C(=O)c1ccc(N3CCC(Cc4ccccc4)CC3)cc1S2(=O)=O,.,42,/,/,.,/
Cc1ccc2sc(NC(=O)c3cccc(N4C(=O)CCC4=O)c3)nc2c1C,.,.,.,.,.,48
O=C(NCC1COc2ccccc2O1)C1CCCN(S(=O)(=O)c2cccc3cccnc23)C1 (stereo unspecified),56,.,.,.,.,.
COc1ccc(C)cc1NC(=O)COC(=O)c1c(C)nn(-c2ccccc2)c1C,29.6,.,.,/,.,.
O=C1c2cccc3cc([N+](=O)[O-])cc(c23)C(=O)N1c1ccccc1O,43,.,.,.,.,.
Cc1ccc(NC(=O)CNC(=O)c2cccc(Cl)c2)nc1,.,.,.,/,.,.
Cc1cccc(NC(=O)CCS(=O)(=O)c2cccc3nsnc23)c1C,63.3,.,.,.,.,.
N#Cc1cc2ccccc2nc1SCc1ccccn1,49,.,.,.,.,.
Cc1nc2c(cc1N)nc(C)n2Cc1ccccc1,.,.,.,.,.,.
Cc1cccc(Nc2ncccc2C(=O)NCc2cccs2)c1C,.,.,.,.,.,37.6
O=C(CN1CCN(c2ccccc2O)CC1)Nc1ccccc1C(=O)NCCc1ccccc1,.,.,61,/,.,.
O=C1c2ccccc2S(=O)(=O)N1Cc1nnc(-c2ccccc2Br)o1,/,/,.,.,/,.
Cc1cc(C)n(-c2nc(Nc3ccccc3C)nc(-n3nc(C)cc3C)n2)n1,.,.,87,.,.,39
Cn1c(CSCc2ccccc2)nnc1SCC(=O)Nc1nccs1,.,.,.,.,.,.
CC(=O)Nc1cccc(NC(=O)COC(=O)CO/N=C(\C)c2ccc3c(c2)OCO3)c1,74,.,.,.,.,.
COc1ccc(-c2csc(NC(=O)[C@H](C)N3C(=O)C4CC=CCC4C3=O)n2)cc1OC (stereo partly specified),.,.,.,/,.,.
CC(C)C[C@H]1COc2cc(N3CCCC3)ccc2S(=O)(=O)N1,/,/,.,/,/,.
Nc1[nH]c(C(=O)c2ccc(Br)cc2)c(-c2ccc(Br)cc2)c1C(=O)NCc1cccc2ccccc12,/,/,.,/,/,.
CCOc1ccc(-c2cc(C(=O)NCc3ccccc3)[nH]n2)c(C)c1,/,/,.,/,/,.
Cc1ccc(S(=O)(=O)N(C)[C@H]2C[C@H]3c4cc(-c5ccc6c(c5)OCO6)ccc4CCN3C[C@H]2[C@H](C)O)cc1,/,/,.,/,/,.
CC1=C(C(=O)Nc2cccc(C(=O)N3CCN(c4cccc(C(F)(F)F)c4)CC3)c2)SCCO1,.,40.0,55.7,.,62.1,.
